{
  "source": "paper PMC3902791",
  "about": "(Molecular imaging and biology : MIB : the official …, 2012)",
  "key": {"[1]": {"test_system": "rhesus macaques", "experiment": "Hematology and blood chemistry before and after PET imaging", "format": "in vivo"}, "[2]": {"experiment": "Stability of radiochemical purity of the product", "format": "physicochemical", "conditions": "after completion of the synthesis", "how_it_was_run": "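Final product was in 0.9% saline adjusted to pH 6–8 and sterile-filtered. Radiochemical purity was followed after end of synthesis by HPLC: Supelcogel C-610H column (30 cm × 7.8 mm), 20 mM aqueous phosphoric acid, 0.5 mL/min, UV and radioactivity detection.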"}},
  "note": "Entries after “also recorded” stand apart in the source; their conditions may differ.",
  "data": [
    {"molecule": "O=C(O)C[18F]", "note": "[^18F-FACE, ^18F-fluoroacetate]", "values": [
      {"measurement": "ALP", "setting": "[1]; After 1–3 months", "value": "134.0±58.2", "unit": "IU/L"},
      {"measurement": "ALT", "setting": "[1]; After 1–3 months", "value": "30.5±8.5", "unit": "IU/L"},
      {"measurement": "AST", "setting": "[1]; After 1–3 months", "value": "28.7±3.4", "unit": "IU/L"},
      {"measurement": "Albumin", "setting": "[1]; After 1–3 months", "value": "3.4 ± 0.8", "unit": "g/dL"},
      {"measurement": "BUN", "setting": "[1]; After 1–3 months", "value": "17.9 ± 4.9", "unit": "mg/dL"},
      {"measurement": "Hb", "setting": "[1]; After 1–3 months", "value": "13.4 ± 0.4", "unit": "g/dL"},
      {"measurement": "Hct", "setting": "[1]; After 1–3 months", "value": "42.4±2.0", "unit": "%"},
      {"measurement": "Plt", "setting": "[1]; After 1–3 months", "value": "303.0±118.8 ×10^6/mL"},
      {"measurement": "RBC", "setting": "[1]; After 1–3 months", "value": "5.7±0.1 ×10^6/mL"},
      {"measurement": "Total bilirubin", "setting": "[1]; After 1–3 months", "value": "0.2 ± 0.1", "unit": "mg/dL"},
      {"measurement": "Total protein", "setting": "[1]; After 1–3 months", "value": "6.1 ± 0.9", "unit": "g/dL"},
      {"measurement": "WBC", "setting": "[1]; After 1–3 months", "value": "4.8±0.5 ×10^3/mL"},
      {"measurement": "ALP", "setting": "[1]; After imaging", "value": "169.4±61.3", "unit": "IU/L"},
      {"measurement": "ALT", "setting": "[1]; After imaging", "value": "34.2±12.2", "unit": "IU/L"},
      {"measurement": "AST", "setting": "[1]; After imaging", "value": "29.0±5.6", "unit": "IU/L"},
      {"measurement": "Albumin", "setting": "[1]; After imaging", "value": "3.9 ± 0.8", "unit": "g/dL"},
      {"measurement": "BUN", "setting": "[1]; After imaging", "value": "17.9 ± 4.6", "unit": "mg/dL"},
      {"measurement": "Hb", "setting": "[1]; After imaging", "value": "13.1 ± 1.2", "unit": "g/dL"},
      {"measurement": "Hct", "setting": "[1]; After imaging", "value": "41.4±2.5", "unit": "%"},
      {"measurement": "Plt", "setting": "[1]; After imaging", "value": "328.1±54.2 ×10^6/mL"},
      {"measurement": "RBC", "setting": "[1]; After imaging", "value": "5.7±0.6 ×10^6/mL"},
      {"measurement": "Total bilirubin", "setting": "[1]; After imaging", "value": "0.3 ± 0.1", "unit": "mg/dL"},
      {"measurement": "Total protein", "setting": "[1]; After imaging", "value": "7.0 ± 0.5", "unit": "g/dL"},
      {"measurement": "WBC", "setting": "[1]; After imaging", "value": "6.8± 1.1 ×10^3/mL"},
      {"measurement": "changes in CBC, blood chemistry, liver enzymes, renal function", "setting": "[1]; before vs after 3 h and 1–3 months", "value": "no statistically significant changes; also recorded: no significant changes in CBC, liver enzymes, or renal function"},
      {"measurement": "time the product maintained its radiochemical purity", "setting": "[2]", "value": "more than 8 h"}
    ]}
  ]
}
